Laboratory results published in ChEMBL document CHEMBL1649574, “Prevalence and characterization of heterogeneous vancomycin-intermediate Staphylococcus aureus isolates from 14 cities in China” (2009).
≈ marks a conversion by molar mass, not a printed value.

Experiments:
Assay type in all cases: functional
[1] = system: Staphylococcus aureus; assay: Antimicrobial activity against SCCmec type II vancomycin-intermediate Staphylococcus aureus isolate 4sy32 by agar dilution method
Outline: (§1)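 Agar-dilution MICs were measured on a subset of 200 blood MRSA isolates from China. Agents: oxacillin, rifampin, gentamicin, levofloxacin, erythromycin, vancomycin, teicoplanin, tigecycline, ceftobiprole and linezolid. Phenotype came from the PAP-AUC ratio of each isolate to S. aureus Mu3 (VSSA <0.9; hVISA 0.9 to 1.3; VISA ≥1.3), read on BHI agar with 0 to 8.0 mg/liter vancomycin after 48 h at 35°C.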

[2] = system: Staphylococcus aureus; assay: Antimicrobial activity against SCCmec type II vancomycin-intermediate Staphylococcus aureus isolate 4sy39 by agar dilution method; outline: as §1
[3] = system: Staphylococcus aureus; assay: Antimicrobial activity against heterogeneous vancomycin-intermediate Staphylococcus aureus by agar dilution method; outline: as §1
[4] = system: Staphylococcus aureus; assay: Antimicrobial activity against vancomycin-intermediate Staphylococcus aureus by agar dilution method; outline: as §1
[5] = system: Staphylococcus aureus; assay: Antimicrobial activity against heterogeneous vancomycin-intermediate Staphylococcus aureus assessed as intermediate isolates by agar dilution method
Outline: (§2)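 MICs by agar dilution for all 200 MRSA blood isolates (oxacillin, rifampin, gentamicin, levofloxacin, erythromycin, vancomycin, teicoplanin, tigecycline, ceftobiprole, linezolid). Isolates were grouped by PAP-AUC ratio against S. aureus Mu3: below 0.9 VSSA, 0.9 to 1.3 hVISA, 1.3 or more VISA.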

[6] = system: Staphylococcus aureus; assay: Antimicrobial activity against heterogeneous vancomycin-intermediate Staphylococcus aureus assessed as susceptible isolates by agar dilution method; outline: as §2
[7] = system: Staphylococcus aureus; assay: Antimicrobial activity against heterogeneous vancomycin-intermediate Staphylococcus aureus assessed as growth inhibition at 0.25 times MIC; design: scale not given: the % may be the effect or the level left
[8] = system: Staphylococcus aureus; assay: Antimicrobial activity against heterogeneous vancomycin-intermediate Staphylococcus aureus assessed as growth inhibition at 0.125 times MIC; design: scale not given: the % may be the effect or the level left
[9] = system: Staphylococcus aureus; assay: Antimicrobial activity against vancomycin-susceptible Staphylococcus aureus by agar dilution method; outline: as §1
[10] = system: Staphylococcus aureus; assay: Antimicrobial activity against heterogeneous vancomycin-susceptible Staphylococcus aureus assessed as intermediate isolates by agar dilution method
[11] = system: Staphylococcus aureus; assay: Antimicrobial activity against heterogeneous vancomycin-susceptible Staphylococcus aureus assessed as susceptible isolates by agar dilution method; outline: as §2
[12] = system: Staphylococcus aureus; assay: Antimicrobial activity against heterogeneous vancomycin-intermediate Staphylococcus aureus assessed as growth inhibition at 0.5 times MIC; design: scale not given: the % may be the effect or the level left
[13] = system: Staphylococcus aureus; assay: Antimicrobial activity against heterogeneous vancomycin-intermediate Staphylococcus aureus assessed as growth inhibition at MIC; design: scale not given: the % may be the effect or the level left
[14] = system: Staphylococcus aureus; assay: Antimicrobial activity against heterogeneous vancomycin-intermediate Staphylococcus aureus assessed as growth inhibition at 2 times MIC; design: scale not given: the % may be the effect or the level left
[15] = system: Staphylococcus aureus; assay: Antimicrobial activity against heterogeneous vancomycin-intermediate Staphylococcus aureus assessed as growth inhibition at 4 times MIC; design: scale not given: the % may be the effect or the level left
[16] = system: Staphylococcus aureus; assay: Antimicrobial activity against heterogeneous vancomycin-intermediate Staphylococcus aureus assessed as growth inhibition at 16 times MIC; design: scale not given: the % may be the effect or the level left
[17] = system: Staphylococcus aureus; assay: Antimicrobial activity against vancomycin-susceptible Staphylococcus aureus assessed as growth inhibition at 0.125 times MIC; design: scale not given: the % may be the effect or the level left
[18] = system: Staphylococcus aureus; assay: Antimicrobial activity against vancomycin-susceptible Staphylococcus aureus assessed as growth inhibition at 0.25 times MIC; design: scale not given: the % may be the effect or the level left
[19] = system: Staphylococcus aureus; assay: Antimicrobial activity against vancomycin-susceptible Staphylococcus aureus assessed as growth inhibition at 0.5 times MIC; design: scale not given: the % may be the effect or the level left
[20] = system: Staphylococcus aureus; assay: Antimicrobial activity against vancomycin-susceptible Staphylococcus aureus assessed as growth inhibition at MIC; design: scale not given: the % may be the effect or the level left
[21] = system: Staphylococcus aureus; assay: Antimicrobial activity against vancomycin-susceptible Staphylococcus aureus assessed as growth inhibition at 2 times MIC; design: scale not given: the % may be the effect or the level left
[22] = system: Staphylococcus aureus; assay: Antimicrobial activity against vancomycin-susceptible Staphylococcus aureus assessed as growth inhibition at 4 times MIC; design: scale not given: the % may be the effect or the level left
[23] = system: Staphylococcus aureus; assay: Antimicrobial activity against vancomycin-susceptible Staphylococcus aureus assessed as growth inhibition at 16 times MIC; design: scale not given: the % may be the effect or the level left
[24] = system: Staphylococcus aureus; assay: Antimicrobial activity against SCCmec type III vancomycin-intermediate Staphylococcus aureus isolate 5zjsau3 by agar dilution method; outline: as §1
[25] = system: Staphylococcus aureus; assay: Antimicrobial activity against SCCmec type II vancomycin-intermediate Staphylococcus aureus isolate sh06024 by agar dilution method; outline: as §1
[26] = system: Staphylococcus aureus; assay: Antimicrobial activity against SCCmec type III vancomycin-intermediate Staphylococcus aureus isolate gz06040 by agar dilution method; outline: as §1
[27] = system: Staphylococcus aureus; assay: Antimicrobial activity against SCCmec type III vancomycin-intermediate Staphylococcus aureus isolate gz06051 by agar dilution method; outline: as §1
[28] = system: Staphylococcus aureus; assay: Antimicrobial activity against SCCmec type II vancomycin-intermediate Staphylococcus aureus isolate 6zjsau7 by agar dilution method; outline: as §1
[29] = system: Staphylococcus aureus; assay: Antimicrobial activity against SCCmec type III vancomycin-intermediate Staphylococcus aureus isolate bd4768 by agar dilution method; outline: as §1
[30] = system: Staphylococcus aureus; assay: Antimicrobial activity against SCCmec type II vancomycin-intermediate Staphylococcus aureus isolate b2k4781 by agar dilution method; outline: as §1
[31] = system: Staphylococcus aureus; assay: Antimicrobial activity against SCCmec type III vancomycin-intermediate Staphylococcus aureus isolate b3k2345 by agar dilution method; outline: as §1
[32] = system: Staphylococcus aureus; assay: Antimicrobial activity against SCCmec type III vancomycin-intermediate Staphylococcus aureus isolate b2k3421 by agar dilution method; outline: as §1
[33] = system: Staphylococcus aureus; assay: Antimicrobial activity against SCCmec type III vancomycin-intermediate Staphylococcus aureus isolate b3k5923 by agar dilution method; outline: as §1
[34] = system: Staphylococcus aureus; assay: Antimicrobial activity against SCCmec type III vancomycin-intermediate Staphylococcus aureus isolate b4k6307 by agar dilution method; outline: as §1
[35] = system: Staphylococcus aureus; assay: Antimicrobial activity against SCCmec type III vancomycin-intermediate Staphylococcus aureus isolate b5k3529 by agar dilution method; outline: as §1
[36] = system: Staphylococcus aureus; assay: Antimicrobial activity against SCCmec type III vancomycin-intermediate Staphylococcus aureus isolate b5k3578 by agar dilution method; outline: as §1
[37] = system: Staphylococcus aureus; assay: Antimicrobial activity against SCCmec type III vancomycin-intermediate Staphylococcus aureus isolate b6k1642 by agar dilution method; outline: as §1
[38] = system: Staphylococcus aureus; assay: Antimicrobial activity against SCCmec type III vancomycin-intermediate Staphylococcus aureus isolate b6k7974 by agar dilution method; outline: as §1
[39] = system: Staphylococcus aureus; assay: Antimicrobial activity against SCCmec type IV vancomycin-intermediate Staphylococcus aureus isolate 06b41 by agar dilution method; outline: as §1
[40] = system: Staphylococcus aureus; assay: Antimicrobial activity against SCCmec type III vancomycin-intermediate Staphylococcus aureus isolate 13b16 by agar dilution method; outline: as §1
[41] = system: Staphylococcus aureus; assay: Antimicrobial activity against SCCmec type III vancomycin-intermediate Staphylococcus aureus isolate 11b091 by agar dilution method; outline: as §1
[42] = system: Staphylococcus aureus; assay: Antimicrobial activity against SCCmec type II vancomycin-intermediate Staphylococcus aureus isolate 07b63 by agar dilution method; outline: as §1
[43] = system: Staphylococcus aureus; assay: Antimicrobial activity against SCCmec type III vancomycin-intermediate Staphylococcus aureus isolate 15b52 by agar dilution method; outline: as §1
[44] = system: Staphylococcus aureus; assay: Antimicrobial activity against SCCmec type III vancomycin-intermediate Staphylococcus aureus isolate zj07028 by agar dilution method; outline: as §1
[45] = system: Staphylococcus aureus; assay: Antimicrobial activity against SCCmec type III vancomycin-intermediate Staphylococcus aureus isolate sh07043 by agar dilution method; outline: as §1
[46] = system: Staphylococcus aureus; assay: Antimicrobial activity against SCCmec type III vancomycin-intermediate Staphylococcus aureus isolate xa07029 by agar dilution method; outline: as §1
[47] = system: Staphylococcus aureus; assay: Antimicrobial activity against SCCmec type III vancomycin-intermediate Staphylococcus aureus isolate gz07030 by agar dilution method; outline: as §1
[48] = system: Staphylococcus aureus; assay: Antimicrobial activity against SCCmec type III vancomycin-intermediate Staphylococcus aureus isolate gs07022 by agar dilution method; outline: as §1

CN(C)c1cc(NC(=O)CNC(C)(C)C)c(O)c2c1C[C@H]1C[C@H]3[C@H](N(C)C)C(O)=C(C(N)=O)C(=O)[C@@]3(O)C(O)=C1C2=O [TIGECYCLINE]
MIC [1]: 0.25 µg/mL (≈ 0.427 µM)
MIC [2]: 0.25 µg/mL (≈ 0.427 µM)
MIC50 [3]: 0.25 µg/mL (≈ 0.427 µM)
MIC90 [3]: 0.25 µg/mL (≈ 0.427 µM)
MIC [4]: 0.25 µg/mL (≈ 0.427 µM)
Activity [5]: 0%
Activity [6]: 100%
Activity [7]: 92.6%
Activity [8]: 44.4%
MIC50 [9]: 0.125 µg/mL (≈ 0.213 µM)
MIC90 [9]: 0.25 µg/mL (≈ 0.427 µM)
Activity [10]: 0%
Activity [11]: 100%
Activity [12]: 100%
Activity [13]: 100%
Activity [14]: 100%
Activity [15]: 100%
Activity [16]: 100%
Activity [17]: 54.3%
Activity [18]: 90.2%
Activity [19]: 100%
Activity [20]: 100%
Activity [21]: 100%
Activity [22]: 100%
Activity [23]: 100%
MIC [24]: 0.25 µg/mL (≈ 0.427 µM)
MIC [25]: 0.125 µg/mL (≈ 0.213 µM)
MIC [26]: 0.125 µg/mL (≈ 0.213 µM)
MIC [27]: 0.25 µg/mL (≈ 0.427 µM)
MIC [28]: 0.25 µg/mL (≈ 0.427 µM)
MIC [29]: 0.125 µg/mL (≈ 0.213 µM)
MIC [30]: 0.125 µg/mL (≈ 0.213 µM)
MIC [31]: 0.064 µg/mL (≈ 0.109 µM)
MIC [32]: 0.125 µg/mL (≈ 0.213 µM)
MIC [33]: 0.032 µg/mL (≈ 0.0546 µM)
MIC [34]: 0.064 µg/mL (≈ 0.109 µM)
MIC [35]: 0.125 µg/mL (≈ 0.213 µM)
MIC [36]: 0.25 µg/mL (≈ 0.427 µM)
MIC [37]: 0.25 µg/mL (≈ 0.427 µM)
MIC [38]: 0.25 µg/mL (≈ 0.427 µM)
MIC [39]: 0.25 µg/mL (≈ 0.427 µM)
MIC [40]: 0.125 µg/mL (≈ 0.213 µM)
MIC [41]: 0.125 µg/mL (≈ 0.213 µM)
MIC [42]: 0.5 µg/mL (≈ 0.854 µM)
MIC [43]: 0.25 µg/mL (≈ 0.427 µM)
MIC [44]: 0.5 µg/mL (≈ 0.854 µM)
MIC [45]: 0.25 µg/mL (≈ 0.427 µM)
MIC [46]: 0.25 µg/mL (≈ 0.427 µM)
MIC [47]: 0.125 µg/mL (≈ 0.213 µM)
MIC [48]: 0.25 µg/mL (≈ 0.427 µM)
